# Source: ChEMBL document CHEMBL1129428 (J Med Chem, 1996)
# What was measured:
# [1] = tested on: Mus musculus; test: Compound was tested for toxicity after intraperitoneal injection into mice by using toxicity screen test after 4 hr; assay type: organism-based; settings: in vivo, ip
# Method in brief: (§1)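 Mice injected intraperitoneally at 30, 100 and 300 mg/kg and examined 0.5 and 4 h afterwards. Each entry is the minimum dose giving activity (MES protection, scPTZ protection, or rotorod failure for neurotoxicity) in half or more of the mice. Activity is called absent if nothing occurs at 300 mg/kg.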
# [2] = tested on: Mus musculus; test: Compound was tested for anticonvulsant activity after intraperitoneal injection into mice by using scPTZ screen test after 0.25 hr; assay type: functional; settings: ip
# Method in brief: (§2)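 Quantitative intraperitoneal mouse testing in the MES, scPTZ or rotorod neurotoxicity screens at the peak time given for each compound (0.25–2 h). ED50 or TD50 reported in mg/kg with 95% CI and slope (SE).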
# [3] = tested on: Rattus norvegicus; test: Compound was tested for anticonvulsant activity after Oral Administration into Rats by using MES screen test after 4h,dose 12.50 mg/kg; number of rats out of four which were protected; assay type: functional; settings: dose 12.5 mg/kg
# Method in brief: (§3)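 Rats received the compound orally. […] Rats were tested in the MES screen at 0.25, 0.5, 1, 2 and 4 h. Each value is the number of rats protected out of 4. The test followed NINDS procedures.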
# [4] = tested on: Rattus norvegicus; test: Compound was tested for anticonvulsant activity after Oral Administration into Rats by using MES screen test after 1h,dose 12.50 mg/kg; number of rats out of four which were protected; assay type: functional; settings: dose 12.5 mg/kg; method in brief: as §3
# [5] = tested on: Mus musculus; test: Anticonvulsant activity after intraperitoneal injection into mice by using scPTZ screen after 0.5 hr; assay type: functional
# [6] = tested on: Rattus norvegicus; test: Compound was tested for anticonvulsant activity after Oral Administration into Rats by using MES screen test after 2h,dose 12.50 mg/kg; number of rats out of four which were protected; assay type: functional; settings: dose 12.5 mg/kg; method in brief: as §3
# [7] = tested on: Rattus norvegicus; test: Compound was tested for anticonvulsant activity after Oral Administration into Rats by using MES screen test after 0.25h,dose 12.50 mg/kg; number of rats out of four which were protected; assay type: functional; settings: dose 12.5 mg/kg; method in brief: as §3
# [8] = Compound was tested for toxicity after intraperitoneal injection into mice by using neurotoxicity screen test after 1 hr; assay type: organism-based; settings: mouse, in vivo, ip; method in brief: as §2
# [9] = tested on: Mus musculus; test: Toxicity after intraperitoneal injection into mice by using toxicity screen test after 0.5 hr; assay type: organism-based; settings: in vivo, ip; method in brief: as §1
# [10] = tested on: Mus musculus; test: Anticonvulsant activity after intraperitoneal injection into mice by using MES screen test after 0.5 hr; assay type: functional
# [11] = tested on: Mus musculus; test: Anticonvulsant activity after intraperitoneal injection into mice measured in a maximal electroshock scree (MES) screen; assay type: functional
# [12] = tested on: Mus musculus; test: Anticonvulsant activity after intraperitoneal injection into mice by using scPTZ screen test after 4 hr; assay type: functional
# [13] = tested on: Mus musculus; test: Compound was tested for anticonvulsant activity after intraperitoneal injection into mice by using MES screen test after 0.5 hr; assay type: functional; settings: ip; method in brief: as §1
# [14] = tested on: Rattus norvegicus; test: Compound was tested for anticonvulsant activity after Oral Administration into Rats by using MES screen test after 0.5h,dose 12.50 mg/kg; number of rats out of four which were protected; assay type: functional; settings: dose 12.5 mg/kg; method in brief: as §3
# [15] = Protection index = TD50/ED50 (MES); settings: mouse, in vivo; read-out: PI
# [16] = tested on: Mus musculus; test: Anticonvulsant activity after intraperitoneal injection into mice by using MES screen test after 0.25 hr; assay type: functional
# [17] = Partition coefficient (logP); assay type: physicochemical; settings: octanol/water
# Method in brief: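 Partition between 1-octanol and buffer at pH 7.4, with solutions prepared in 1-octanol before buffer is added. Quantified by UV, using λmax and ε values measured in 1-octanol.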
# [18] = tested on: Rattus norvegicus; test: Compound was tested for anticonvulsant activity after Oral Administration into Rats by using MES screen test after 0.25h,dose 12.5 mg/kg; No activity was demonstarted; assay type: functional, organism-based; design: dose 12.5 mg/kg; method in brief: as §3
# [19] = tested on: Mus musculus; test: Compound was tested for anticonvulsant activity after intraperitoneal injection into mice by using MES screen test after 4 hr; assay type: functional; settings: ip; method in brief: as §1
# [20] = tested on: Rattus norvegicus; test: Compound was tested for anticonvulsant activity after Oral Administration into Rats by using MES screen test after 4h,dose 12.5 mg/kg; number of rats out of four which were protected; assay type: functional; method in brief: as §3
# [21] = Compound was tested for toxicity after intraperitoneal injection into mice by using neurotoxicity screen test after 4 hr; assay type: organism-based; settings: mouse, in vivo, ip; method in brief: as §1
# [22] = tested on: Rattus norvegicus; test: Compound was tested for anticonvulsant activity after Oral Administration into Rats by using MES screen test after 1h,dose 12.5 mg/kg; number of rats out of four which were protected; assay type: functional; method in brief: as §3
# [23] = tested on: Rattus norvegicus; test: Compound was tested for anticonvulsant activity after Oral Administration into rat by using MES screen test after 4 hr; assay type: functional
# Method in brief: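 Rats dosed orally, typically at 50 mg/kg first, then mostly 12.5 mg/kg (some compounds at 30 mg/kg), and tested by maximal electroshock. Four rats per compound, scored at 0.25, 0.5, 1, 2 and 4 h as the number of rats protected out of 4.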
# [24] = tested on: Rattus norvegicus; test: Anticonvulsant activity after oral administration into rats; assay type: functional; design: concentration or dose not given beside the values
# [25] = tested on: Rattus norvegicus; test: Compound was tested for anticonvulsant activity after Oral Administration into Rats by using MES screen test after 2h,dose 12.5 mg/kg; number of rats out of four which were protected; assay type: functional; method in brief: as §3
# [26] = tested on: Mus musculus; test: Compound was tested for anticonvulsant activity after intraperitoneal injection into mice by using scPTZ screen test after 2 hr; assay type: functional; settings: ip; method in brief: as §2
# [27] = tested on: Rattus norvegicus; test: Compound was tested for anticonvulsant activity after Oral Administration into Rats by using MES screen test after 2h,dose 30 mg/kg; number of rats out of four which were protected; assay type: functional; method in brief: as §3
# [28] = tested on: Rattus norvegicus; test: Compound was tested for anticonvulsant activity after Oral Administration into Rats by using MES screen test after 1h,dose 30 mg/kg; number of rats out of four which were protected; assay type: functional; method in brief: as §3
# [29] = tested on: Rattus norvegicus; test: Compound was tested for anticonvulsant activity after Oral Administration into Rats by using MES screen test after 0.5h,dose 30 mg/kg; number of rats out of four which were protected; assay type: functional; method in brief: as §3
# [30] = tested on: Rattus norvegicus; test: Compound was tested for anticonvulsant activity after Oral Administration into Rats by using MES screen test after 4h,dose 30 mg/kg; number of rats out of four which were protected; assay type: functional; method in brief: as §3
# [31] = tested on: Mus musculus; test: Compound was tested for anticonvulsant activity after intraperitoneal injection into mice by using MES screen test after 2 hr; assay type: functional; settings: ip; method in brief: as §2
# [32] = Compound was tested for toxicity after intraperitoneal injection into mice by using neurotoxicity screen test after 2 hr; assay type: organism-based; settings: mouse, in vivo, ip; method in brief: as §2
# [33] = Protection index = TD50/ED50; assay type: ADME; settings: read-out: PI
# [34] = tested on: Rattus norvegicus; test: Compound was tested for anticonvulsant activity after Oral Administration into Rats by using MES screen test after 0.25h,dose 30 mg/kg; number of rats out of four which were protected; assay type: functional; method in brief: as §3
# [35] = Compound was tested for toxicity after oral administration in rat by using neurotoxicity screen test after 4 hr; assay type: organism-based; settings: in vivo
# Method in brief: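 Rat neurotoxicity after oral dosing, observed at 0.25, 0.5, 1, 2, 4, 6, 8 and 24 h (8 h omitted for one compound).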
smiles,measurement,setting,value
Cc1ccc(Oc2ccc(/C=N/NC(N)=O)cc2)c(C)c1,Dose,[1],100 mg/kg
same,ED50,[2],33.6 mg/kg
same,Activity,[3],4
same,Activity,[4],4
same,Dose,[5],30 mg/kg
same,Activity,[6],4
same,Activity,[7],1
same,TD50 at 1 h,[8],37 mg/kg
same,Dose,[9],300 mg/kg
same,Dose,[10],30 mg/kg
same,Dose,[11],30 mg/kg
same,Dose,[12],30 mg/kg
same,ED50,[13],4.6 mg/kg
same,Activity,[14],4
NC(=O)N/N=C/c1ccc(Oc2cc(F)cc(F)c2)cc1,Dose,[1],300 mg/kg
same,selectivity ratio,[15],5.58
same,Activity,[3],4
same,Activity,[4],4
same,Dose,[5],100 mg/kg
same,Activity,[6],4
same,Activity,[7],1
same,TD50 at 1 h,[8],68.8 mg/kg
same,Dose,[9],300 mg/kg
same,Dose,[10],30 mg/kg
same,Dose,[11],30 mg/kg
same,ED50,[13],12.3 mg/kg
same,Activity,[14],3
NC(=O)N1c2ccccc2C=Cc2ccccc21 [CARBAMAZEPINE],Dose,[1],300 mg/kg
same,ED50,[2],> 50 mg/kg
same,ED50,[16],9.85 mg/kg
same,Dose,[5],100 mg/kg
same,logP,[17],2.2
same,Dose,[9],100 mg/kg
same,Dose,[10],30 mg/kg
same,Dose,[11],100 mg/kg
same,Dose,[12],300 mg/kg
CC/C(=N/NC(N)=O)c1ccc(Oc2ccc(Br)cc2)cc1,Dose,[1],100 mg/kg
same,selectivity ratio,[15],7.82
same,Activity,[18],No activity
same,Dose,[5],100 mg/kg
same,ED50,[19],6.71 mg/kg
same,Activity,[20],4
same,TD50 at 4 h,[21],52.5 mg/kg
same,Activity,[22],4
same,Dose,[9],300 mg/kg
same,Dose,[10],30 mg/kg
same,ED50,[23],4.39 mg/kg
same,Activity,[24],2
same,Dose,[11],30 mg/kg
same,Activity,[25],4
C/C(=N/NC(N)=O)c1ccc(Oc2ccc(Cl)cc2)cc1,Dose,[1],100 mg/kg
same,selectivity ratio,[15],8.37
same,ED50,[26],34.4 mg/kg
same,Activity,[27],4
same,Activity,[28],4
same,Activity,[29],4
same,Activity,[30],4
same,ED50,[31],9.14 mg/kg
same,Dose,[9],300 mg/kg
same,TD50 at 2 h,[32],76.5 mg/kg
same,Dose,[10],30 mg/kg
same,ED50,[23],2.92 mg/kg
same,selectivity ratio,[33],2.23
same,Dose,[11],30 mg/kg
same,Activity,[34],3
same,Dose,[12],30 mg/kg
same,TD50 at 4 h,[35],< 500 mg/kg
